Assay results: ChEMBL document CHEMBL4219038, “1-Thiazol-2-yl-N-3-methyl-1H-pyrozole-5-carboxylic acid derivatives as antitumor agents” (Bioorg Med Chem Lett, 2017)

How the values were obtained:
[1] = Tmax in po dosed mouse; type: ADME, organism-based; settings: in vivo
[2] = Volume of distribution at steady state in iv dosed mouse; type: ADME, organism-based; settings: in vivo, read-out: Vdss
[3] = Kinetic solubility of the compound in PBS buffer at pH 7.4 in presence of 10% FBS; type: physicochemical; settings: PBS buffer with 10% FBS, read-out: Kinetic_solubility
[4] = system: Mus musculus; experiment: Toxicity in J:Nu mouse assessed as organ damage at 30 mg/kg, po qd for 7 days followed by 90 mg/kg, po qd for 5 days from day 8 to 13 measured 48 hrs after post last dose by pathology analysis; type: organism-based; settings: in vivo
Method in brief: (§1)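 In J:Nu female mice (N = 4 per group), dosing was oral once daily at 30 or 60 mg/kg in 5% NMP/10% PEG-400/15% Solutol/70% D5W for 7 days. Doses were then raised to 90 or 120 mg/kg respectively on days 8–13. Clinical signs and body weights were recorded daily. Gross pathology, with spleen and liver weights, was done 48 h after the last dose.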

[5] = system: Mus musculus; experiment: Toxicity in J:Nu mouse assessed as organ damage at 60 mg/kg, po qd for 7 days followed by 120 mg/kg, po qd for 5 days from day 8 to 13 measured 48 hrs after post last dose by pathology analysis; type: organism-based; settings: in vivo; method in brief: as §1
[6] = system: MCF7; experiment: Antiproliferative activity against human MCF7 cells; type: functional, cell-based
[7] = Dose normalized Cmax in J:Nu mouse plasma at 10 mg/kg, po qd for 7 days; type: ADME, organism-based; settings: in vivo, 168 h
Method in brief: (§2)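 J:Nu female mice, N = 4 per group, dosed orally once daily at 10, 30 or 60 mpk in 5% NMP, 10% PEG-400, 15% Solutol, 70% D5W. The 30 and 60 mpk groups were raised to 90 and 120 mpk from day 8 to 13.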

[8] = system: Mus musculus; experiment: Toxicity in J:Nu mouse assessed as changes in organ weight at 60 mg/kg, po qd for 7 days followed by 120 mg/kg, po qd for 5 days from day 8 to 13 measured 48 hrs after post last dose by pathology analysis; type: organism-based; settings: in vivo; method in brief: as §1
[9] = Plasma concentration (7 hrs) in J:Nu mouse at 30 mg/kg, po qd for 7 days measured on day 1; type: ADME, organism-based
Method in brief: (§3)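 J:Nu female mice, N = 4 per group, dosed orally once daily at 10, 30 or 60 mg/kg in 5% NMP, 10% PEG-400, 15% Solutol, 70% D5W. Blood was sampled every other day, alternating Cmax and predose draws. Plasma concentration was taken 7 h after dosing.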

[10] = system: BJAB; experiment: Antiproliferative activity against human BJAB cells after 4 days; type: functional, cell-based; settings: Homo sapiens, BJAB, 96 h; read-out: EC50
[11] = Antiproliferative activity against human […] cells; type: functional, cell-based
[12] = Cmax in J:Nu mouse plasma at 60 mg/kg, po qd for 7 days followed by 120 mg/kg, po qd for 5 days from day 8 to 13; type: ADME, organism-based; design: dose 60 mg/kg, route oral; method in brief: as §2
[13] = Dose normalized AUC (0 to infinity) in J:Nu mouse plasma at 10 mg/kg, po qd for 7 days; type: ADME, organism-based; settings: in vivo, 168 h; method in brief: as §2
[14] = Protein binding in mouse plasma; type: ADME, cell-free; settings: read-out: PPB (converted)
[15] = Plasma concentration (7 hrs) in J:Nu mouse at 60 mg/kg, po qd for 7 days measured on day 1; type: ADME, organism-based; method in brief: as §3
[16] = MRT in mouse at 100 mg/kg, po; type: ADME, organism-based; settings: in vivo
[17] = Cmax in mouse at 100 mg/kg; type: ADME, organism-based; design: dose 100 mg/kg; settings: in vivo
[18] = AUC (0 to infinity) in po dosed mouse; type: ADME, organism-based; design: route oral, time infinity; settings: in vivo
[19] = Cmax in J:Nu mouse plasma at 10 mg/kg, po qd for 7 days; type: ADME, organism-based; design: dose 10 mg/kg, route oral; method in brief: as §2
[20] = Plasma concentration (7 hrs) in J:Nu mouse at 30 mg/kg, po qd for 7 days measured on day 5; type: ADME, organism-based; method in brief: as §3
[21] = system: A2780; experiment: Antiproliferative activity against human A2780 cells; type: functional, cell-based
[22] = Dose normalized AUC (0 to infinity) in J:Nu mouse plasma at 30 mg/kg, po qd for 7 days followed by 90 mg/kg, po qd for 5 days from day 8 to 13; type: ADME, organism-based; settings: in vivo; method in brief: as §2
[23] = Plasma concentration (7 hrs) in J:Nu mouse at 10 mg/kg, po qd for 7 days measured on day 5; type: ADME, organism-based; method in brief: as §3
[24] = Oral bioavailability in mouse; type: ADME, organism-based; settings: in vivo
[25] = system: Mus musculus; experiment: Toxicity in J:Nu mouse assessed as changes in organ weight at 30 mg/kg, po qd for 7 days followed by 90 mg/kg, po qd for 5 days from day 8 to 13 measured 48 hrs after post last dose by pathology analysis; type: organism-based; settings: in vivo; method in brief: as §1
[26] = system: HCT-116; experiment: Antiproliferative activity against human HCT116 cells; type: functional, cell-based
[27] = system: NCI-H460; experiment: Antiproliferative activity against human NCI-H460 cells; type: functional, cell-based
[28] = MRT in mouse at 10 mg/kg, po; type: ADME, organism-based; settings: in vivo
[29] = AUC (0 to infinity) in mouse at 2.5 mg/kg; type: ADME, organism-based; design: dose 2.5 mg/kg, time infinity; settings: in vivo
[30] = Half life in iv dosed mouse; type: ADME, organism-based; settings: in vivo

Work on `Cc1nn(-c2nc(-c3ccc(Cl)c(Cl)c3)c(SC(C)C)s2)c(C(=O)O)c1-c1cc(Cl)cc(Cl)c1` yielded a Tmax [1] of 5 h, a Vd [2] of 0.444 L/kg and a solubility kinetic [3] greater than 200 µM. The Activity [4] was “Non-Toxic”, the Activity [5] was “Non-Toxic” and the IC50 [6] was 260 nM. For the same compound, the Cmax/dose [7] was 2.8979 µg/mL, the Activity [8] was “Non-Toxic” and the concentration at 7 h [9] was 63.6 µg/mL. For the same compound, the EC50 [10] was 554 nM, the IC50 [11] was 1570 nM and the Cmax [12] was 128 µg/mL. It also gave an AUC/dose [13] of 33000 ng·kg·h/mL/mg, a fraction unbound [14] of 0.008 and a concentration at 7 h [15] of 88.8 µg/mL. It also gave an MRT [16] of 14.3 h, a Cmax [17] of 131 µg/mL and an AUC(0-inf) [18] of 25800 ng·h/mL. For the same compound, the Cmax [19] was 29 µg/mL, the concentration at 7 h [20] was 57.3 µg/mL and the IC50 [21] was 290 nM. The AUC/dose [22] was 16500 ng·kg·h/mL/mg, the concentration at 7 h [23] was 18.2 µg/mL and the bioavailability [24] was 48.4%. For the same compound, the Activity [25] was “Non-Toxic”, the IC50 [26] was 600 nM and the IC50 [27] was 330 nM. It also gave an MRT [28] of 10.1 h, an AUC(0-inf) [29] of 25800 ng·h/mL and a half-life [30] of 8 h.
